Experimental data: ChEMBL document CHEMBL1143817, “Pharmacokinetics of penicillin g in very-low-birth-weight neonates” (Antimicrob Agents Chemother, 2007)
“And” between values parts separate entries of the source, which are not always exact repeats. Identical values can stand only once.

Assays:
Format in all cases: ADME, organism-based
[1] = Half life in human term neonates at 15 mg/kg, im administered every 12 hrs after 24 hrs; parameters: dose 15 mg/kg, route intramuscular; settings: in vivo
[2] = Cmax in human adults at […], iv administered every 12 hrs after 24 hrs; parameters: route intravenous; settings: in vivo
[3] = Half life in human very low birth weight preterm neonates at 28 mg/kg, iv administered every 12 hrs after 24 hrs; parameters: dose 28 mg/kg, route intravenous; settings: in vivo
Outline: (§1)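 Penicillin G was diluted in normal saline to 50,000 IU/ml and given as a slow (~2 min) IV bolus q12h (group 1, 50,000 IU/kg; group 2, 25,000 IU/kg) to neonates of <28 wk GA and <1,200 g. Plasma was sampled at steady state (doses 3–8): predose and at 2 and 30 min, 1.5, 4, 8 and 12 h. Assay by HPLC-UV (200 nm). AUC0-12 by log-linear trapezoidal rule; noncompartmental bolus model.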

Homo sapiens [4] = test: Effect on glomerular filtration in human very low birth weight preterm neonates urine assessed as creatinine clearance at 30 mg/kg, iv administered every 12 hr after 24 hrs; parameters: dose 30 mg/kg, route intravenous; settings: in vivo
Homo sapiens [5] = test: Volume of distribution at steady state in human term neonates at 15 mg/kg, im administered every 12 hrs after 24 hrs; parameters: dose 15 mg/kg, route intramuscular; settings: in vivo
[6] = AUC (0 to 12) in human very low birth weight preterm neonates at 14 mg/kg, iv administered every 12 hrs after 24 hrs; parameters: time < 12 hr, dose 14 mg/kg, route intravenous; settings: plasma; outline: as §1
Homo sapiens [7] = test: Effect on glomerular filtration in human very low birth weight preterm neonates urine assessed as creatinine excretion at 15 mg/kg, iv administered every 12 hrs after 24 hrs; parameters: dose 15 mg/kg, route intravenous; settings: in vivo
Outline: (§2)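 Creatinine excretion was measured in urine collected in 4-h intervals over the 12 h after a steady-state IV penicillin G dose (25,000 or 50,000 IU/kg q12h). Diapers were weighed to estimate losses, and a period was accepted if ≥90% of its output was collected. Excretion is expressed per 24 h per kg.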

Homo sapiens [8] = test: Effect on glomerular filtration in human very low birth weight preterm neonates urine assessed as creatinine excretion at 30 mg/kg, iv administered every 12 hrs after 24 hrs; parameters: dose 30 mg/kg, route intravenous; settings: in vivo; outline: as §2
[9] = Cmin in human very low birth weight preterm neonates at 28 mg/kg, iv administered every 12 hrs after 24 hrs; parameters: dose 28 mg/kg, route intravenous; settings: in vivo, read-out: Cmin; outline: as §1
Homo sapiens [10] = test: Effect on glomerular filtration in human very low birth weight preterm neonates urine assessed as creatinine clearance at 15 mg/kg, iv administered every 12 hr after 24 hrs; parameters: dose 15 mg/kg, route intravenous; settings: in vivo
[11] = Effect on glomerular filtration in human very low birth weight preterm neonates urine assessed as drug clearance at 15 mg/kg, iv administered every 12 hrs after 24 hrs; parameters: dose 15 mg/kg, route intravenous; settings: read-out: CL_renal
[12] = Volume of distribution at steady state in human very low birth weight preterm neonates at 28 mg/kg, iv; parameters: dose 28 mg/kg, route intravenous; settings: in vivo, read-out: Vdss; outline: as §1
[13] = Volume of distribution at steady state in human adults at […], iv administered every 12 hrs after 24 hrs; parameters: route intravenous; settings: in vivo, read-out: Vdss
[14] = Half life in human very low birth weight preterm neonates at 14.3 mg/kg, iv administered every 12 hrs after 24 hrs; parameters: dose 14.3 mg/kg, route intravenous; settings: in vivo; outline: as §1
[15] = Half life in human adults at […], iv administered every 12 hrs after 24 hrs; parameters: route intravenous; settings: in vivo
[16] = Clearance in human very low birth weight preterm neonates at 14 mg/kg, iv administered every 12 hrs after 24 hrs; parameters: dose 14 mg/kg, route intravenous; settings: in vivo; outline: as §1
[17] = Clearance in human very low birth weight preterm neonates at 28 mg/kg, iv administered every 12 hrs after 24 hrs; parameters: dose 28 mg/kg, route intravenous; settings: in vivo; outline: as §1
[18] = Cmax in human very low birth weight preterm neonates at 14 mg/kg, iv administered every 12 hrs after 24 hrs; parameters: dose 14 mg/kg, route intravenous; settings: in vivo; outline: as §1
[19] = Volume of distribution at steady state in human very low birth weight preterm neonates at 14 mg/kg, iv; parameters: dose 14 mg/kg, route intravenous; settings: in vivo, read-out: Vdss; outline: as §1
[20] = AUC (0 to 12) in human very low birth weight preterm neonates at 28 mg/kg, iv administered every 12 hrs after 24 hrs; parameters: time < 12 hr, dose 28 mg/kg, route intravenous; settings: plasma; outline: as §1
[21] = Effect on glomerular filtration in human very low birth weight preterm neonates urine assessed as drug clearance at 30 mg/kg, iv administered every 12 hrs after 24 hrs; parameters: dose 30 mg/kg, route intravenous; settings: read-out: CL_renal
[22] = Cmax in human term neonates at 15 mg/kg, im administered every 12 hrs after 24 hrs; parameters: dose 15 mg/kg, route intramuscular; settings: in vivo
[23] = Cmax in human very low birth weight preterm neonates at 28 mg/kg, iv administered every 12 hrs after 24 hrs; parameters: dose 28 mg/kg, route intravenous; settings: in vivo; outline: as §1

half-life [1]: 204 min | Cmax [2]: 45000 ng/mL | half-life [3]: 228 min | Creatinine_CL (Homo sapiens [4]): 0.26 ml/min and 0.3 ml/min.kg | Vdss (Homo sapiens [5]): 0.51 L/kg | AUC at 12 h [6]: 161 µg·h/mL | Activity (Homo sapiens [7]): 70.6 µmol/kg | Activity (Homo sapiens [8]): 50.6 µmol/kg | concentration at 24 h [9]: 7100 ng/mL | Creatinine_CL (Homo sapiens [10]): 0.53 ml/min and 0.57 ml/min.kg | CL renal [11]: 0.31 mL/min and 0.38 mL/min/kg | Vd [12]: 0.41 L/kg | Vd [13]: 0.5 L/kg | half-life [14]: 276 min | half-life [15]: 30 min | clearance [16]: 1.5 mL/min/kg | clearance [17]: 1.2 mL/min/kg | Cmax [18]: 58.9 µg/mL | Vd [19]: 0.64 L/kg | AUC at 12 h [20]: 389 µg·h/mL | CL renal [21]: 0.27 mL/min and 0.46 mL/min/kg | Cmax [22]: 22000 ng/mL | Cmax [23]: 146 µg/mL
SMILES: CC1(C)S[C@@H]2[C@H](NC(=O)Cc3ccccc3)C(=O)N2[C@H]1C(=O)O [PENICILLIN G]
